# Results as given in PMC11814085 (Scientific Reports, 2025).
# pKi: −log10 of the molar value. Square brackets hold non-standard residues; d marks the D form. Peptide text beside a SMILES is read from it. * marks the point of attachment. Dolaproine = CO[C@@H]([C@@H]1CCCN1)[C@@H](C)C(=O)O; Dil = CC[C@H](C)[C@H](NC)[C@@H](CC(=O)O)OC; Doe = c1ccc(C[C@H](N*)c2nccs2)cc1; X1 = C[C@@H](N*)[C@@H](O)c1ccccc1; NMeV = CN[C@H](C(=O)O)C(C)C
# Assays:
# [1] = tested on: TNBC cancer cell lines and LSEC; experiment: Cellular partitioning and in vitro therapeutic index across cell lines/type; type: in vitro ADME; settings: range over cancer cell lines
# MDA-MB-468 = experiment: Live cell imaging of growth, fluorescent nuclear marker; type: cell-based; settings: MDA-MB-468, highest doses
# How it was run: (§1)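 Cells were transfected with a red fluorescent nuclear marker. Growth in the presence of test compound was followed longitudinally by live-cell imaging of nuclei, as a check independent of the CellTiter-Glo endpoint.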
# MDA-MB-468 cells = experiment: CTG assay in presence and absence of P-gp inhibitor; type: cell-based
# How it was run: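 MDA-MB-468 cells were seeded at their pre-optimized density and allowed to adhere for 24 h. They were then exposed continuously to 0–200nM test compound for 3 days, in parallel with and without 0.6 µM zosuquidar (P-gp inhibitor). Read-out was CellTiter-Glo 2.0 cellular ATP.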
# [2] = tested on: TNBC cell lines and LSECs; experiment: GR analysis, comparison across cell lines/type; type: cell-based
# HCC1937 = experiment: Live cell imaging of growth, fluorescent nuclear marker; type: cell-based
# How it was run: as §1
# P-gp = settings: read-out: P-gp inhibition Ki; cited from earlier work
# tubulin = settings: cell free system; cited from earlier work
compound,measurement,setting,value
"CC[C@H](C)[C@@H]([C@@H](CC(=O)N1CCC[C@H]1[C@H](OC)[C@@H](C)C(=O)N[C@H](C)[C@@H](O)c1ccccc1)OC)N(C)C(=O)[C@@H](NC(=O)[C@@H](NC)C(C)C)C(C)C [MMAE, Monomethyl auristatin E] (H-[NMeV]V[Dil][Dolaproine]-X1)","in vitro therapeutic index (TI), ratio of intracellular GR50 in LSEC to that in the cancer cell lines",[1],3-60 x
same,cell growth in live cell imaging,MDA-MB-468,completely inhibited
same,dose response in presence and absence of P-gp efflux pump inhibitor,"MDA-MB-468 cells; MDA-MB-468, with and without 0.6 µM Zosuquidar",nearly identical dose response
same,"GR50 in LSECs, fold higher than in cancer cell lines","[2]; media GR50, LSECs versus cancer cell lines",3-21 x
same,cell growth in live cell imaging,HCC1937,only marginal inhibition
O[C@@H](COc1cccc2ncccc12)CN1CCN([C@@H]2c3ccccc3[C@@H]3[C@H](c4ccccc42)C3(F)F)CC1 [Zosuquidar],pKi,P-gp,7.22
same,effect of P-gp inhibitor by itself on cell growth,"MDA-MB-468 cells; auristatin free MDA-MB-468 cells, 0.6 µM",did not have undesired effect on cell growth
"CC[C@H](C)[C@@H]([C@@H](CC(=O)N1CCC[C@H]1[C@H](OC)[C@@H](C)C(=O)N[C@@H](Cc1ccccc1)C(=O)O)OC)N(C)C(=O)[C@@H](NC(=O)[C@@H](NC)C(C)C)C(C)C [MMAF, monomethyl auristatin F] (H-[NMeV]V[Dil][Dolaproine]F-OH)","tubulin binding affinity, fold better than MMAE",tubulin,~ 5 x
"CC[C@H](C)[C@@H]([C@@H](CC(=O)N1CCC[C@H]1[C@H](OC)[C@@H](C)C(=O)N[C@@H](Cc1ccccc1)c1nccs1)OC)N(C)C(=O)[C@@H](NC(=O)[C@@H](NC)C(C)C)C(C)C [MMAD, Monomethyl auristatin D] (H-[NMeV]V[Dil][Dolaproine]-Doe)","in vitro therapeutic index (TI), ratio of intracellular GR50 in LSEC to that in the cancer cell lines",[1],12–244 x
same,"GR50, fold lower than MMAE","[2]; media GR50, across cell lines/type",6-31 x
